The source made the active and inactive calls. No cut-off for these calls is given here.
Tests used:
T47D [1] = assay: Inhibition of PR-A gene expression in human T47D cells at 25 nM by syber green assay in presence of 10 nM estradiol; assay type: functional, cell-based
T47D [2] = assay: Inhibition of PR-B mRNA gene expression in human T47D cells at 100 nM by syber green assay; assay type: functional
Procedure, shortened: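 T47D cells in RPMI-1640 with 10% FBS, NEAA, insulin, 37 °C, 5% CO2. Plated two days before transfection without antibiotics. Oligofectamine-mediated duplex RNA transfection at 100 nM final, medium changed at 24 h, harvest five days post-transfection. Total RNA extracted with TRIzol. hPR mRNA quantified by SYBR Green qPCR: 50 °C 2 min, 95 °C 10 min, then 40 cycles of 95 °C 15 s / 60 °C 1 min.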

T47D [3] = assay: Inhibition of PR-B gene expression in human T47D cells at 25 nM by syber green assay; assay type: functional
Procedure, shortened: (§1)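 T47D cells plated at 80,000/well without antibiotics two days before Oligofectamine transfection with agRNA duplex (25 or 100 nM final); medium changed at 24 h, harvest day 5 unless stated otherwise. TRIzol total RNA; PR mRNA by real-time PCR with SYBR Green: 50 °C 2 min, 95 °C 10 min, 40 cycles 95 °C 15 s/60 °C 1 min.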

T47D [4] = assay: Inhibition of PR-A mRNA gene expression in human T47D cells at 100 nM by syber green assay; assay type: functional; procedure, shortened: as §1
T47D [5] = assay: Inhibition of PR-B gene expression in human T47D cells at 25 nM by syber green assay in presence of 10 nM estradiol; assay type: functional, cell-based
T47D [6] = assay: Inhibition of PR-A gene expression in human T47D cells at 25 nM by syber green assay; assay type: functional; procedure, shortened: as §1

Compound	inhibition (T47D [1])	inhibition at 0.1 µM (T47D [2])	inhibition at 0.025 µM (T47D [3])	inhibition at 0.1 µM (T47D [4])	inhibition (T47D [5])	inhibition at 0.025 µM (T47D [6])
Cc1cn(CC(=O)N(CCNC(=O)CN(CCNC(=O)CN(CCNC(=O)CN(CCNC(=O)CN(CCNC(=O)CN(CCNC(=O)CN(CCNC(=O)CN(CCNC(=O)CN(CCNC(=O)CN(CCNC(=O)CN(CCNC(=O)CN(CCNC(=O)CN(CCNC(=O)CN(CCNC(=O)CN(CCNC(=O)CN(CCNC(=O)CN(CCNC(=O)CN(CCNC(=O)CN(CCNC(=O)CN(CCNC(=O)CN)C(=O)Cn2cnc3c(=O)[nH]c(N)nc32)C(=O)Cn2ccc(=O)[nH]c2=O)C(=O)Cn2ccc(=O)[nH]c2=O)C(=O)Cn2cnc3c(N)ncnc32)C(=O)Cn2cnc3c(=O)[nH]c(N)nc32)C(=O)Cn2cnc3c(N)ncnc32)C(=O)Cn2cnc3c(N)ncnc32)C(=O)Cn2cnc3c(N)ncnc32)C(=O)Cn2cnc3c(=O)[nH]c(N)nc32)C(=O)Cn2ccc(N)nc2=O)C(=O)Cn2ccc(=O)[nH]c2=O)C(=O)Cn2cnc3c(=O)[nH]c(N)nc32)C(=O)Cn2ccc(=O)[nH]c2=O)C(=O)Cn2ccc(N)nc2=O)C(=O)Cn2ccc(=O)[nH]c2=O)C(=O)Cn2cnc3c(=O)[nH]c(N)nc32)C(=O)Cn2cnc3c(=O)[nH]c(N)nc32)C(=O)Cn2ccc(N)nc2=O)C(=O)Cn2ccc(N)nc2=O)CC(=O)NCCN(CC(=O)NCC(=O)O)C(=O)Cn2cc(C)c(=O)[nH]c2=O)c(=O)[nH]c1=O	Active	< 20%	< 20%	< 20%	Active	< 20%
Cc1cn(CC(=O)N(CCNC(=O)CN(CCNC(=O)CN(CCNC(=O)CN(CCNC(=O)CN(CCNC(=O)CN(CCNC(=O)CN(CCNC(=O)CN(CCNC(=O)CN(CCNC(=O)CN(CCNC(=O)CN(CCNC(=O)CN(CCNC(=O)CN(CCNC(=O)CN(CCNC(=O)CN(CCNC(=O)CN(CCNC(=O)CN(CCNC(=O)CN(CCNC(=O)CN(CCNC(=O)CN(CCNC(=O)CN)C(=O)Cn2cnc3c(=O)[nH]c(N)nc32)C(=O)Cn2ccc(N)nc2=O)C(=O)Cn2ccc(=O)[nH]c2=O)C(=O)Cn2cnc3c(=O)[nH]c(N)nc32)C(=O)Cn2ccc(N)nc2=O)C(=O)Cn2ccc(N)nc2=O)C(=O)Cn2ccc(=O)[nH]c2=O)C(=O)Cn2cnc3c(=O)[nH]c(N)nc32)C(=O)Cn2cnc3c(=O)[nH]c(N)nc32)C(=O)Cn2ccc(N)nc2=O)C(=O)Cn2ccc(N)nc2=O)C(=O)Cn2cnc3c(N)ncnc32)C(=O)Cn2cnc3c(=O)[nH]c(N)nc32)C(=O)Cn2ccc(=O)[nH]c2=O)C(=O)Cn2ccc(N)nc2=O)C(=O)Cn2ccc(N)nc2=O)C(=O)Cn2cnc3c(N)ncnc32)C(=O)Cn2ccc(N)nc2=O)C(=O)Cn2cnc3c(N)ncnc32)CC(=O)NCCN(CC(=O)NCC(=O)O)C(=O)Cn2cc(C)c(=O)[nH]c2=O)c(=O)[nH]c1=O	Active	28%	< 20%	< 20%	Active	< 20%
Cc1cn(CC(=O)N(CCNC(=O)CN(CCNC(=O)CN(CCNC(=O)CN(CCNC(=O)CN(CCNC(=O)CN(CCNC(=O)CN(CCNC(=O)CN(CCNC(=O)CN(CCNC(=O)CN(CCNC(=O)CN(CCNC(=O)CN(CCNC(=O)CN(CCNC(=O)CN(CCNC(=O)CN(CCNC(=O)CN(CCNC(=O)CN(CCNC(=O)CN(CCNC(=O)CN(CCNC(=O)CN(CCNC(=O)CN)C(=O)Cn2cnc3c(=O)[nH]c(N)nc32)C(=O)Cn2cnc3c(=O)[nH]c(N)nc32)C(=O)Cn2cnc3c(=O)[nH]c(N)nc32)C(=O)Cn2ccc(N)nc2=O)C(=O)Cn2ccc(N)nc2=O)C(=O)Cn2ccc(=O)[nH]c2=O)C(=O)Cn2ccc(N)nc2=O)C(=O)Cn2ccc(N)nc2=O)C(=O)Cn2ccc(N)nc2=O)C(=O)Cn2ccc(=O)[nH]c2=O)C(=O)Cn2cnc3c(N)ncnc32)C(=O)Cn2cnc3c(=O)[nH]c(N)nc32)C(=O)Cn2cnc3c(N)ncnc32)C(=O)Cn2cnc3c(=O)[nH]c(N)nc32)C(=O)Cn2cnc3c(=O)[nH]c(N)nc32)C(=O)Cn2cnc3c(N)ncnc32)C(=O)Cn2cnc3c(=O)[nH]c(N)nc32)C(=O)Cn2cnc3c(=O)[nH]c(N)nc32)C(=O)Cn2cnc3c(N)ncnc32)CC(=O)NCCN(CC(=O)NCC(=O)O)C(=O)Cn2cc(C)c(=O)[nH]c2=O)c(=O)[nH]c1=O	Active	< 20%	< 20%	< 20%	Active	< 20%
Cc1cn(CC(=O)N(CCNC(=O)CN(CCNC(=O)CN(CCNC(=O)CN(CCNC(=O)CN(CCNC(=O)CN(CCNC(=O)CN(CCNC(=O)CN(CCNC(=O)CN(CCNC(=O)CN(CCNC(=O)CN(CCNC(=O)CN(CCNC(=O)CN(CCNC(=O)CN(CCNC(=O)CN(CCNC(=O)CN(CCNC(=O)CN(CCNC(=O)CN(CCNC(=O)CN(CCNC(=O)CN(CCNC(=O)CN)C(=O)Cn2ccc(N)nc2=O)C(=O)Cn2cnc3c(=O)[nH]c(N)nc32)C(=O)Cn2ccc(=O)[nH]c2=O)C(=O)Cn2ccc(=O)[nH]c2=O)C(=O)Cn2cnc3c(=O)[nH]c(N)nc32)C(=O)Cn2ccc(=O)[nH]c2=O)C(=O)Cn2ccc(=O)[nH]c2=O)C(=O)Cn2cnc3c(N)ncnc32)C(=O)Cn2cnc3c(=O)[nH]c(N)nc32)C(=O)Cn2cnc3c(N)ncnc32)C(=O)Cn2cnc3c(N)ncnc32)C(=O)Cn2cnc3c(N)ncnc32)C(=O)Cn2cnc3c(=O)[nH]c(N)nc32)C(=O)Cn2ccc(N)nc2=O)C(=O)Cn2ccc(=O)[nH]c2=O)C(=O)Cn2cnc3c(=O)[nH]c(N)nc32)C(=O)Cn2ccc(=O)[nH]c2=O)C(=O)Cn2ccc(N)nc2=O)C(=O)Cn2ccc(=O)[nH]c2=O)CC(=O)NCCN(CC(=O)NCC(=O)O)C(=O)Cn2cc(C)c(=O)[nH]c2=O)c(=O)[nH]c1=O	Active	26%	< 20%	29%	Active	< 20%
Cc1cn(CC(=O)N(CCNC(=O)CN(CCNC(=O)CN(CCNC(=O)CN(CCNC(=O)CN(CCNC(=O)CN(CCNC(=O)CN(CCNC(=O)CN(CCNC(=O)CN(CCNC(=O)CN(CCNC(=O)CN(CCNC(=O)CN(CCNC(=O)CN(CCNC(=O)CN(CCNC(=O)CN(CCNC(=O)CN(CCNC(=O)CN(CCNC(=O)CN(CCNC(=O)CN(CCNC(=O)CN(CCNC(=O)CN)C(=O)Cn2ccc(N)nc2=O)C(=O)Cn2ccc(=O)[nH]c2=O)C(=O)Cn2cnc3c(=O)[nH]c(N)nc32)C(=O)Cn2ccc(=O)[nH]c2=O)C(=O)Cn2ccc(N)nc2=O)C(=O)Cn2ccc(=O)[nH]c2=O)C(=O)Cn2cnc3c(=O)[nH]c(N)nc32)C(=O)Cn2cnc3c(=O)[nH]c(N)nc32)C(=O)Cn2ccc(N)nc2=O)C(=O)Cn2ccc(N)nc2=O)C(=O)Cn2cnc3c(N)ncnc32)C(=O)Cn2cnc3c(=O)[nH]c(N)nc32)C(=O)Cn2ccc(=O)[nH]c2=O)C(=O)Cn2ccc(N)nc2=O)C(=O)Cn2ccc(N)nc2=O)C(=O)Cn2cnc3c(N)ncnc32)C(=O)Cn2ccc(N)nc2=O)C(=O)Cn2cnc3c(N)ncnc32)C(=O)Cn2cnc3c(=O)[nH]c(N)nc32)CC(=O)NCCN(CC(=O)NCC(=O)O)C(=O)Cn2cc(C)c(=O)[nH]c2=O)c(=O)[nH]c1=O	Active	100%	55%	99%	Active	50%
Cc1cn(CC(=O)N(CCNC(=O)CN(CCNC(=O)CN(CCNC(=O)CN(CCNC(=O)CN(CCNC(=O)CN(CCNC(=O)CN(CCNC(=O)CN(CCNC(=O)CN(CCNC(=O)CN(CCNC(=O)CN(CCNC(=O)CN(CCNC(=O)CN(CCNC(=O)CN(CCNC(=O)CN(CCNC(=O)CN(CCNC(=O)CN(CCNC(=O)CN(CCNC(=O)CN(CCNC(=O)CN(CCNC(=O)CN)C(=O)Cn2ccc(=O)[nH]c2=O)C(=O)Cn2ccc(N)nc2=O)C(=O)Cn2ccc(N)nc2=O)C(=O)Cn2ccc(N)nc2=O)C(=O)Cn2ccc(=O)[nH]c2=O)C(=O)Cn2cnc3c(N)ncnc32)C(=O)Cn2cnc3c(=O)[nH]c(N)nc32)C(=O)Cn2cnc3c(N)ncnc32)C(=O)Cn2cnc3c(=O)[nH]c(N)nc32)C(=O)Cn2cnc3c(=O)[nH]c(N)nc32)C(=O)Cn2cnc3c(N)ncnc32)C(=O)Cn2cnc3c(=O)[nH]c(N)nc32)C(=O)Cn2cnc3c(=O)[nH]c(N)nc32)C(=O)Cn2cnc3c(N)ncnc32)C(=O)Cn2cnc3c(=O)[nH]c(N)nc32)C(=O)Cn2cnc3c(=O)[nH]c(N)nc32)C(=O)Cn2ccc(N)nc2=O)C(=O)Cn2cnc3c(=O)[nH]c(N)nc32)C(=O)Cn2ccc(=O)[nH]c2=O)CC(=O)NCCN(CC(=O)NCC(=O)O)C(=O)Cn2cc(C)c(=O)[nH]c2=O)c(=O)[nH]c1=O	Active	48%	< 20%	41%	Active	< 20%

From ChEMBL document CHEMBL1250442, “Inhibiting gene expression at transcription start sites in chromosomal DNA with antigene RNAs” (Nat Chem Biol, 2005)
